# Reference: ChEMBL document CHEMBL1122233, “Antihypertensive 9-substituted 1-oxa-4,9-diazaspiro[5.5]undecan-3-ones” (J Med Chem, 1983)
# Activity calls are given as the source filed them. No cut-off for these calls is given here.
# Columns and labels:
# Rattus norvegicus [1] = test: (§1) Percentage fall in systolic blood pressure after 3 hours at 50 mg/kg given perorally; assay type: functional, organism-based; set-up: dose 50 mg/kg; conditions: Artery
# How it was run: (§2)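 Male Okamoto-Aoki SHR, four per group, with a concurrent vehicle control group. Oral dosing in water (0.1 mL/10 g) on two consecutive mornings. After the day-2 dose, rats were restrained in a 30 °C chamber. Tail-cuff systolic pressure was taken at 1-4 h from four traces per rat. Result is % decrease versus control mean, by 1-tailed t test, p ≤ 0.05.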
# Rattus norvegicus [2] = test: (§3) Percentage fall in systolic blood pressure after 4 hours at 50 mg/kg given perorally; assay type: functional, organism-based; set-up: dose 50 mg/kg; conditions: Artery; how it was run: as §2
# Rattus norvegicus [3] = test: Percentage fall in systolic blood pressure after 2 hours at 50 mg/kg given perorally.; assay type: functional, Artery; conditions: route oral
# How it was run: (§4)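 Male Okamoto-Aoki spontaneously hypertensive rats, trained, in groups of four matched for mean systolic pressure; five treated groups and one vehicle control run concurrently. Oral dosing in water (solution or suspension, 0.1 mL/10 g) on two consecutive mornings. On day 2, rats were restrained at 30.0 ± 1.0 °C and tail-cuff systolic pressure recorded at 1–4 h; percent fall versus control, 1-tail t test, p ≤ 0.05.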
# Rattus norvegicus [4] = test: Percentage fall in systolic blood pressure after 1 hr at 50 mg/kg given perorally; assay type: functional, organism-based; set-up: dose 50 mg/kg; conditions: Artery; how it was run: as §4
# Rattus norvegicus [5] = test: Percentage fall in systolic blood pressure after 4 hr at 25 mg/kg given perorally; assay type: functional, Artery; conditions: route oral; how it was run: as §4
# Rattus norvegicus [6] = test: (§5) Percentage fall in systolic blood pressure after 3 hr at 25 mg/kg given perorally; assay type: functional, organism-based; set-up: dose 25 mg/kg; conditions: Artery; how it was run: as §4
# Rattus norvegicus [7] = test: (§6) Percentage fall in systolic blood pressure after 1 hr at 25 mg/kg given perorally; assay type: functional, organism-based; set-up: dose 25 mg/kg; conditions: Artery; how it was run: as §4
# Rattus norvegicus [8] = test: Percentage fall in systolic blood pressure after 2 hr at 25 mg/kg given perorally; assay type: functional, Artery; conditions: route oral; how it was run: as §4
# Rattus norvegicus [9] = test: (§7) Percentage fall in systolic blood pressure after 2 hr at 12.5 mg/kg given perorally; assay type: functional, Artery; conditions: route oral; how it was run: as §4
# Rattus norvegicus [10] = test: (§8) Percentage fall in systolic blood pressure after 4 hr at 12.5 mg/kg given perorally; assay type: functional, Artery; conditions: route oral; how it was run: as §4
# Rattus norvegicus [11] = test: as §5; assay type: functional, Artery; conditions: route oral; how it was run: as §4
# Rattus norvegicus [12] = test: (§9) Percentage fall in systolic blood pressure after 1 hr at 12.5 mg/kg given perorally; assay type: functional, Artery; conditions: route oral; how it was run: as §2
# Rattus norvegicus [13] = test: as §8; assay type: functional, organism-based; set-up: dose 12.5 mg/kg; conditions: Artery; how it was run: as §4
# [14] = biological target: T1, Adrenergic receptor alpha-2 (Rattus norvegicus, UniProt P22086+P19328+P22909); test: Affinity for alpha-2 adrenergic receptor of rat cerebral cortex was determined by ligand binding using [3H]yohimbine.; assay type: tissue-based
# T1 sequence (P22086 whole entry): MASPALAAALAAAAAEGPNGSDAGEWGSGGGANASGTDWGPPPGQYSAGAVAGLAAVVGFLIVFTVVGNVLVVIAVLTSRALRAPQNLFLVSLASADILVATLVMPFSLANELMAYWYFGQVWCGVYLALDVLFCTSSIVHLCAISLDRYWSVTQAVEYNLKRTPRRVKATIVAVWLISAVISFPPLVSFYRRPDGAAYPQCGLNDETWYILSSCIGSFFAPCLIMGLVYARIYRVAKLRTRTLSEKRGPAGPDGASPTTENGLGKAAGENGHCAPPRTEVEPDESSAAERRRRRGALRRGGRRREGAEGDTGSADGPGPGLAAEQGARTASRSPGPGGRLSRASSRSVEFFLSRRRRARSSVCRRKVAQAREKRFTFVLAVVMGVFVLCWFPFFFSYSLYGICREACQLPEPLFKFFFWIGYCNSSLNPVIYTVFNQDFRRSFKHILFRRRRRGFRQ
# T1 sequence (P19328 whole entry): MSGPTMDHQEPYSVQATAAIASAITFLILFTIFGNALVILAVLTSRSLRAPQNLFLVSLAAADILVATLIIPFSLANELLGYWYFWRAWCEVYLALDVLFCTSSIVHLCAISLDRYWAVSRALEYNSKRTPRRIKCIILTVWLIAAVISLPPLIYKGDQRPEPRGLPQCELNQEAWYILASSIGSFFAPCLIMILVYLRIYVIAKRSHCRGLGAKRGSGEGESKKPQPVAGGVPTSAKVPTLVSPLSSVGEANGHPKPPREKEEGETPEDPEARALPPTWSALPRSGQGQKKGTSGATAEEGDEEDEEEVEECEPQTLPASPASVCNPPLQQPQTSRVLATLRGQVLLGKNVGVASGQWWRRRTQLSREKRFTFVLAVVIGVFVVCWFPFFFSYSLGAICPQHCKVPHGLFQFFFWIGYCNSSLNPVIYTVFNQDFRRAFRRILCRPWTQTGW
# T1 sequence (P22909 whole entry): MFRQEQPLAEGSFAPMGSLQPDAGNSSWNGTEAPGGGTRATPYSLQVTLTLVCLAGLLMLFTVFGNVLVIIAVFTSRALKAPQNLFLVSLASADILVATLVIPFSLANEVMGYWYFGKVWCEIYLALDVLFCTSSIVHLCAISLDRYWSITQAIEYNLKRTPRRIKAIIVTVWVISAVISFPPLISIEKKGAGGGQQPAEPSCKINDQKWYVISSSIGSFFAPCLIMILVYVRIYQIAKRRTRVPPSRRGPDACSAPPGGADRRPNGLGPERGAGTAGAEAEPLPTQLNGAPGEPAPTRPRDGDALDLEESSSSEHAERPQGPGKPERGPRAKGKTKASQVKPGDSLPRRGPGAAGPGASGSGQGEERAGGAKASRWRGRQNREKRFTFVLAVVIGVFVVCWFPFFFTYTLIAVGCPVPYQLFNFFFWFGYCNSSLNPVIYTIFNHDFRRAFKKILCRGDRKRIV
# How it was run: (§10)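 Washed rat cerebral cortex membranes (homogenised in 50 mM Tris-HCl pH 7.8, pelleted at 48000g, washed 3 times) at 2.5 mg/mL protein. […] Ice-cold buffer stop, then filtration. Nonspecific binding defined with 200 μmol norepinephrine. KI from IC50 by Cheng-Prusoff, given as negative log.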
# Rattus norvegicus [15] = test: as §7; assay type: functional, organism-based; set-up: dose 12.5 mg/kg; conditions: Artery; how it was run: as §4
# Rattus norvegicus [16] = test: as §6; assay type: functional, Artery; conditions: route oral; how it was run: as §4
# [17] = biological target: T2, Adrenergic receptor alpha-1 (Rattus norvegicus, UniProt P15823+P23944+P43140); test: Affinity for alpha-1 adrenoceptor of rat cerebral cortex was determined by ligand binding using [3H]prazosin.; assay type: tissue-based; how it was run: as §10
# T2 sequence (P15823 whole entry): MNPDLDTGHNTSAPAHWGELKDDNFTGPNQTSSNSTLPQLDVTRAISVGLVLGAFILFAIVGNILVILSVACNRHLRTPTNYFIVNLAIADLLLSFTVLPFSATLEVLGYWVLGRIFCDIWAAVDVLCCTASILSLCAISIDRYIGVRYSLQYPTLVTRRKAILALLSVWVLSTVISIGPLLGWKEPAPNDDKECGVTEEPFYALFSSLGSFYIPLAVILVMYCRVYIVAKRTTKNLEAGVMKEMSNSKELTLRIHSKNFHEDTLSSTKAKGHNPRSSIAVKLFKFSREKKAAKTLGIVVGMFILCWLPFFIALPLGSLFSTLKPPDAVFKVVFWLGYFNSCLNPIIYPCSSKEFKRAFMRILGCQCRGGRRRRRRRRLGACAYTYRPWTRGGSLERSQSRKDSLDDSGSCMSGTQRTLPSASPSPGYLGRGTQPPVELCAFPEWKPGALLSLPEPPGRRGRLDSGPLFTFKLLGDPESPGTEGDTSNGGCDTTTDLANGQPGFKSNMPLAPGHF
# T2 sequence (P23944 whole entry): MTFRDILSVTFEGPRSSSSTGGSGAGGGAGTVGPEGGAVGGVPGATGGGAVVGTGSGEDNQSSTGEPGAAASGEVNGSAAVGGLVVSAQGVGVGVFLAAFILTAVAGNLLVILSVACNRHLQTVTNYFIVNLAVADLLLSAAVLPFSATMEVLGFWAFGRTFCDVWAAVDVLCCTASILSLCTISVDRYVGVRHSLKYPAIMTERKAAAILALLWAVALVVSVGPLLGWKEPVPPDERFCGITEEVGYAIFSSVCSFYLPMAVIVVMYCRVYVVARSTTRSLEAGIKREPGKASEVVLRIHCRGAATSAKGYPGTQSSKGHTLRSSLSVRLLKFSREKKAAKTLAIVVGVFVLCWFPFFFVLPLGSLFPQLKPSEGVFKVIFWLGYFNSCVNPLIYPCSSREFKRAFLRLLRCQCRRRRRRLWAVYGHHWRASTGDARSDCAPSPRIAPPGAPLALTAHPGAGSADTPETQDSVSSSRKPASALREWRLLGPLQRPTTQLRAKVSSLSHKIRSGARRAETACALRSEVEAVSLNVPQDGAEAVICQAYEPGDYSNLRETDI
# T2 sequence (P43140 whole entry): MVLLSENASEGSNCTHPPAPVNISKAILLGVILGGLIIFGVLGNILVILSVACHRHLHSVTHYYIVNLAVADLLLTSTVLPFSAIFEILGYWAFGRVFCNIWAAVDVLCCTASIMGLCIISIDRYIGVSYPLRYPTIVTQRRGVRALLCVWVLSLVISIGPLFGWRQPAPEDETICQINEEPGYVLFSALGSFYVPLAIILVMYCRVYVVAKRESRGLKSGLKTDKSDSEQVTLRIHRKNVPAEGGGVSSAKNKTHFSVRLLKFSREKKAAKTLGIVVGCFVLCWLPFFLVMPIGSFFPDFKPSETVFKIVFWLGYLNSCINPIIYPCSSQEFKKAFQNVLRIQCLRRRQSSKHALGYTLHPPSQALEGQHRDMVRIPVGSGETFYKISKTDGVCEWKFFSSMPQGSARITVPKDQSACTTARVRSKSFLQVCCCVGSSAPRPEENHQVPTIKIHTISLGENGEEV
# Rattus norvegicus [18] = test: as §9; assay type: functional, organism-based; set-up: dose 12.5 mg/kg; conditions: Artery; how it was run: as §4
# Rattus norvegicus [19] = test: Percentage fall in systolic blood pressure after 3 hr at 12.5 mg/kg given perorally; assay type: functional, organism-based; set-up: dose 12.5 mg/kg; conditions: Artery; how it was run: as §4
# Rattus norvegicus [20] = test: as §3; assay type: functional, organism-based; set-up: dose 50 mg/kg; conditions: Artery; how it was run: as §4; remark: listed apart in the source
# Rattus norvegicus [21] = test: as §1; assay type: functional, organism-based; set-up: dose 50 mg/kg; conditions: Artery; how it was run: as §4; remark: listed apart in the source
# Rattus norvegicus [22] = test: Percentage fall in systolic blood pressure after 2 hours at 50 mg/kg given perorally; assay type: functional, organism-based; set-up: dose 50 mg/kg; conditions: Artery; how it was run: as §4
structure (smiles),measurement,setting,value
O=C1COC2(CCN(CC(O)COc3ccccc3)CC2)CN1 (stereo not drawn),Decrease in SBP,Rattus norvegicus [1],Not significant
same,Decrease in SBP,Rattus norvegicus [2],Not significant
same,Decrease in SBP,Rattus norvegicus [3],18%
same,Decrease in SBP,Rattus norvegicus [4],Not significant
O=C1COC2(CCN(CC(O)C3COc4ccccc4O3)CC2)CN1c1ccccc1 (stereo not drawn),Decrease in SBP,Rattus norvegicus [5],16%
same,Decrease in SBP,Rattus norvegicus [6],Not significant
same,Decrease in SBP,Rattus norvegicus [7],Not significant
same,Decrease in SBP,Rattus norvegicus [8],25%
CN1CC2(CCN(CC(O)C3COc4ccccc4O3)CC2)OCC1=O (stereo in doubt; 61),Decrease in SBP,Rattus norvegicus [9],22%
same,Decrease in SBP,Rattus norvegicus [10],19%
same,Decrease in SBP,Rattus norvegicus [5],40%
same,Decrease in SBP,Rattus norvegicus [11]; 25 mg/kg,40%
same,Decrease in SBP,Rattus norvegicus [12],25%
same,Decrease in SBP,Rattus norvegicus [8]; 25 mg/kg,36%
O=C(NC1CCN(CCc2c[nH]c3ccccc23)CC1)c1ccccc1 [INDORAMIN],Decrease in SBP,Rattus norvegicus [13],inactive
same,-Log Ki,[14],4.92
same,Decrease in SBP,Rattus norvegicus [15],inactive
same,Decrease in SBP,Rattus norvegicus [5],30%
same,Decrease in SBP,Rattus norvegicus [11],34%
same,Decrease in SBP,Rattus norvegicus [16],27%
same,-Log Ki,[17],7.61
same,Decrease in SBP,Rattus norvegicus [18],inactive
same,Decrease in SBP,Rattus norvegicus [8],28%
same,Decrease in SBP,Rattus norvegicus [19],inactive
O=C1COC2(CCN(CC(O)C3COc4ccccc4O3)CC2)C(c2ccccc2)N1 (stereo not drawn),Decrease in SBP,Rattus norvegicus [20],Not significant
same,Decrease in SBP,Rattus norvegicus [21],Not significant
same,Decrease in SBP,Rattus norvegicus [22],Not significant
same,Decrease in SBP,Rattus norvegicus [4],Not significant
